Results taken from ChEMBL document CHEMBL3877264, “Quinolidene-rhodanine conjugates: Facile synthesis and biological evaluation” (Eur J Med Chem, 2017).
≈ marks a conversion by molar mass, not a printed value.

How the values were obtained:
[1] = Cytotoxicity against primary HUVEC measured after 48 hrs by MTT assay; format: toxicity, cell-based; settings: human
[2] = test system: Mycobacterium tuberculosis; assay: Growth inhibition of Mycobacterium tuberculosis H37Ra ATCC 25177 at dormant stage at 100 ug/ml measured after 12 days by XTT dye based two fold dilution method relative to control; format: functional; settings: H37Ra ATCC 25177, 288 h, read-out: GI
How it was run: (§1)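 MTB H37Ra was grown in Dubos medium, then exposed in Mycobacterium pheli minimal medium (pH 6.6) to compounds dissolved in DMSO. The assay ended on day 8 (active) or day 12 (dormant). Viable cells were measured by XTT reduction menadione assay at 470 nm, blank-corrected, relative to vehicle control. Triplicates were expressed as mean ± SD. MIC came from dose-response curves.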

[3] = Cytotoxicity against […]-differentiated human THP1 cells assessed as growth inhibition at 100 ug/ml measured after 48 hrs by MTT assay relative to control; format: toxicity, cell-based, THP-1; settings: read-out: GI
How it was run: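 MTT assay with 48 h compound exposure. THP-1 macrophages made by 24 h PMA treatment. Each concentration tested in triplicate in one experiment. % cytotoxicity = (control−test)/(control−blank)×100, with control = cells + DMSO and blank = medium without cells. IC50 from % survival versus concentration plots.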

[4] = Selectivity index, ratio of GI50 for […]-differentiated human THP1 cells to MIC for Mycobacterium tuberculosis H37Ra ATCC 25177 at dormant stage; format: toxicity, cell-based, THP-1; settings: read-out: Selectivity Index
How it was run: (§2)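 SI is the cell-line GI50 divided by the dormant-stage mycobacterial MIC. […] THP-1 macrophages were PMA-differentiated for 24 h.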

[5] = test system: Mycobacterium tuberculosis; assay: Growth inhibition of Mycobacterium bovis BCG ATCC 35743 at dormant stage at 100 ug/ml measured after 12 days by nitrate reductase dye based two fold dilution method relative to control; format: functional; settings: BCG str. ATCC 35743, 288 h, read-out: GI
How it was run: (§3)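 M. bovis BCG was grown in Dubos medium and assayed in Mycobacterium pheli minimal medium (pH 6.6), with compounds from DMSO stocks. Incubation lasted 8 days for active and 12 days for dormant cultures. Viability was read by nitrate reductase at 540 nm against cell-free blanks, with vehicle set as 100% growth. Primary screen was at 30, 10 and 3 µg/ml, in triplicate, mean ± SD. MIC was taken from dose-response curves.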

[6] = Cytotoxicity against human PANC1 cells measured after 48 hrs by MTT assay; format: toxicity, cell-based, PANC-1
[7] = Cytotoxicity against human A549 cells assessed as growth inhibition at 100 ug/ml measured after 48 hrs by MTT assay relative to control; format: toxicity, cell-based; settings: read-out: GI
[8] = test system: Mycobacterium tuberculosis; assay: Growth inhibition of Mycobacterium bovis BCG ATCC 35743 at dormant stage at 10 ug/ml measured after 12 days by nitrate reductase dye based two fold dilution method relative to control; format: functional; settings: BCG str. ATCC 35743, 288 h, read-out: GI; how it was run: as §3
[9] = test system: Mycobacterium tuberculosis; assay: Growth inhibition of Mycobacterium bovis BCG ATCC 35743 at dormant stage measured after 12 days by nitrate reductase dye based two fold dilution method; format: functional; settings: BCG str. ATCC 35743, 288 h; how it was run: as §3
[10] = test system: Mycobacterium tuberculosis; assay: Growth inhibition of Mycobacterium bovis BCG ATCC 35743 at dormant stage at 50 ug/ml measured after 12 days by nitrate reductase dye based two fold dilution method relative to control; format: functional; settings: BCG str. ATCC 35743, 288 h, read-out: GI; how it was run: as §3
[11] = test system: Mycobacterium tuberculosis; assay: Growth inhibition of Mycobacterium tuberculosis H37Ra ATCC 25177 at active stage at 12.5 ug/ml measured after 8 days by XTT dye based two fold dilution method relative to control; format: functional; settings: H37Ra ATCC 25177, 192 h, read-out: GI
Staphylococcus aureus = assay: Antibacterial activity against of Staphylococcus aureus NCIM 2010 measured after 12 hrs; format: functional; settings: NCIM 2010, 12 h
How it was run: (§4)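 Bacteria grown in LB at 37 °C and 180 rpm to OD 1. Compounds added to wells, then 0.1% inoculum of 1 OD culture (620 nm). Growth read as OD at 620 nm after 8 h for gram-negative and after 12 h for gram-positive strains.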

Pseudomonas fluorescens [12] = assay: Growth inhibition of Pseudomonas fluorescens NCIM 2036 at 10 ug/ml measured after 8 hrs relative to control; format: functional; settings: NCIM 2036, 8 h, read-out: GI; how it was run: as §4
Bacillus subtilis [13] = assay: Growth inhibition of Bacillus subtilis NCIM 2079 at 10 ug/ml measured after 12 hrs relative to control; format: functional; settings: NCIM 2079, 12 h, read-out: GI; how it was run: as §4
[14] = test system: Mycobacterium tuberculosis; assay: Growth inhibition of Mycobacterium tuberculosis H37Ra ATCC 25177 at dormant stage at 3.13 ug/ml measured after 12 days by XTT dye based two fold dilution method relative to control; format: functional; settings: H37Ra ATCC 25177, 288 h, read-out: GI; how it was run: as §1
Pseudomonas fluorescens [15] = assay: Growth inhibition of Pseudomonas fluorescens NCIM 2036 at 3 ug/ml measured after 8 hrs relative to control; format: functional; settings: NCIM 2036, 8 h, read-out: GI; how it was run: as §4
Pseudomonas fluorescens [16] = assay: Antibacterial activity against Pseudomonas fluorescens NCIM 2036 measured after 8 hrs; format: functional; settings: NCIM 2036, 8 h; how it was run: as §4
[17] = test system: Mycobacterium tuberculosis; assay: Growth inhibition of Mycobacterium tuberculosis H37Ra ATCC 25177 at active stage at 100 ug/ml measured after 8 days by XTT dye based two fold dilution method relative to control; format: functional; settings: H37Ra ATCC 25177, 192 h, read-out: GI; how it was run: as §1
[18] = test system: Mycobacterium tuberculosis; assay: Growth inhibition of Mycobacterium bovis BCG ATCC 35743 at active stage at 0.78 ug/ml measured after 8 days by nitrate reductase dye based two fold dilution method relative to control; format: functional; settings: BCG str. ATCC 35743, 192 h, read-out: GI; how it was run: as §3
Escherichia coli [19] = assay: Growth inhibition of Escherichia coli NCIM 2688 at 10 ug/ml measured after 8 hrs relative to control; format: functional; settings: NCIM 2688, 8 h, read-out: GI; how it was run: as §4
Escherichia coli [20] = assay: Growth inhibition of Escherichia coli NCIM 2688 at 30 ug/ml measured after 8 hrs relative to control; format: functional; settings: NCIM 2688, 8 h, read-out: GI; how it was run: as §4
[21] = test system: Mycobacterium tuberculosis; assay: Growth inhibition of Mycobacterium bovis BCG ATCC 35743 at active stage at 25 ug/ml measured after 8 days by nitrate reductase dye based two fold dilution method relative to control; format: functional; settings: BCG str. ATCC 35743, 192 h, read-out: GI; how it was run: as §3
[22] = Selectivity index, ratio of GI50 for human PANC1 cells to MIC for Mycobacterium tuberculosis H37Ra ATCC 25177 at dormant stage; format: toxicity, cell-based, PANC-1; settings: read-out: Selectivity Index; how it was run: as §2
Candida albicans = assay: Antifungal activity against Candida albicans NCIM 3471 by standard agar method; format: functional
How it was run: (§5)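 MICs determined by standard agar method; DMSO as solvent control.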

[23] = Antifungal activity against Fusarium oxysporum NCIM 1332 by standard agar method; format: functional; how it was run: as §5
[24] = test system: Mycobacterium tuberculosis; assay: Growth inhibition of Mycobacterium tuberculosis H37Ra ATCC 25177 at dormant stage at 0.78 ug/ml measured after 12 days by XTT dye based two fold dilution method relative to control; format: functional; settings: H37Ra ATCC 25177, 288 h, read-out: GI; how it was run: as §1
Bacillus subtilis [25] = assay: Growth inhibition of Bacillus subtilis NCIM 2079 at 3 ug/ml measured after 12 hrs relative to control; format: functional; settings: NCIM 2079, 12 h, read-out: GI; how it was run: as §4
[26] = test system: Mycobacterium tuberculosis; assay: Growth inhibition of Mycobacterium bovis BCG ATCC 35743 at active stage measured after 8 days by nitrate reductase dye based two fold dilution method; format: functional; settings: BCG str. ATCC 35743, 192 h; how it was run: as §3
[27] = Selectivity index, ratio of GI50 for human A549 cells to MIC for Mycobacterium tuberculosis H37Ra ATCC 25177 at dormant stage; format: toxicity, cell-based; settings: read-out: Selectivity Index; how it was run: as §2
[28] = test system: Mycobacterium tuberculosis; assay: Growth inhibition of Mycobacterium tuberculosis H37Ra ATCC 25177 at dormant stage at 1.56 ug/ml measured after 12 days by XTT dye based two fold dilution method relative to control; format: functional; settings: H37Ra ATCC 25177, 288 h, read-out: GI; how it was run: as §1

O=C1NC(=S)S/C1=C\c1cc2cc(Cl)ccc2nc1Cl
GI50 at 48 h [1]: > 100 µg/mL
inhibition of growth at 100 µg/mL [2]: 85.4%
inhibition at 48 h, 100 ug/ml [3]: 29.1%
selectivity ratio [4]: 15.6
inhibition of growth at 100 µg/mL [5]: 98.7%
GI50 at 48 h [6]: > 100 µg/mL
inhibition at 48 h, 100 ug/ml [7]: 26.9%
inhibition of growth at 10 µg/mL [8]: 99.6%
IC50 [9]: 1.3 µg/mL (≈ 3.81 µM)
IC90 [9]: 2.2 µg/mL (≈ 6.45 µM)
inhibition of growth at 50 µg/mL [10]: 101%
inhibition of growth at 12.5 µg/mL [11]: 99.3%
MIC (Staphylococcus aureus): 2.55 µg/mL (≈ 7.47 µM)
inhibition of growth at 10 µg/mL (Pseudomonas fluorescens [12]): 101%
inhibition of growth at 10 µg/mL (Bacillus subtilis [13]): 92.5%
inhibition of growth at 3.13 µg/mL [14]: 42.4%
inhibition of growth at 3 µg/mL (Pseudomonas fluorescens [15]): 95.6%
MIC (Pseudomonas fluorescens [16]): 2.8 µg/mL (≈ 8.21 µM)
inhibition of growth at 100 µg/mL [17]: 92.7%
inhibition of growth at 0.78 µg/mL [18]: 7.4%
inhibition of growth at 10 µg/mL (Escherichia coli [19]): 109%
inhibition of growth at 30 µg/mL (Escherichia coli [20]): 92.8%
inhibition of growth at 25 µg/mL [21]: 99.9%
selectivity ratio [22]: 15.6
MIC (Candida albicans): 100 µg/mL (≈ 293 µM)
MIC [23]: 100 µg/mL (≈ 293 µM)
inhibition of growth at 0.78 µg/mL [24]: -27.1%
inhibition of growth at 3 µg/mL (Bacillus subtilis [25]): 62.8%
IC50 [26]: 1 µg/mL (≈ 2.93 µM)
IC90 [26]: 1.7 µg/mL (≈ 4.98 µM)
selectivity ratio [27]: 15.6
inhibition of growth at 1.56 µg/mL [28]: 32.4%
